Screening data from PubChem.
An excerpt weighted towards active compounds, which were near 3.2% of everything screened.
HTRA1 inhibitor – blocks human HTRA1 serine peptidase. Q92743. recombinant HTRA1, FP-rhodamine activity-based probe, fluorescence polarization. inhibition, % at 5.96 µM. 340,000 tested, 0.5% active. AID 504803; in the data active = inhibition above about 36%;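 also: 0% = enzyme with DMSO and 100% = wells lacking enzyme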
Target sequence (Q92743 whole entry, looked up): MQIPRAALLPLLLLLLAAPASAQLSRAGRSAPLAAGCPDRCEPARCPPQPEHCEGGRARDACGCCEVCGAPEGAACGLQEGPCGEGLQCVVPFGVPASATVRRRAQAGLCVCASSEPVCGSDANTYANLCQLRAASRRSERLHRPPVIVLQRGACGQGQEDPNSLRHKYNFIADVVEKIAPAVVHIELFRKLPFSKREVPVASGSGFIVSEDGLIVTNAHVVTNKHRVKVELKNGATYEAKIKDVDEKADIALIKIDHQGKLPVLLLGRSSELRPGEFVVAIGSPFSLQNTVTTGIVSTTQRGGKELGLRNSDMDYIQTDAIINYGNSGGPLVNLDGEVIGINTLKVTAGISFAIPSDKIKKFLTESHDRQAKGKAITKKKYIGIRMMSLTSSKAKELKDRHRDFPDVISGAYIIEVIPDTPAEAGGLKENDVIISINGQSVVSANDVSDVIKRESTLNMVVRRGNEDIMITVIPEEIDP
LEDGF integ inh – blocks HIV-1 LEDGF/p75-dependent DNA integration. TR-FRET IN-LEDGF/p75 DNA integration, Eu/Cy5. inhibition, % at 3.7 µM. 370,000 tested, 0.64% active;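 active = inhibition above the screen-wide mean plus 3 SD, cut at about 13% in these data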;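 also: signal is the Cy5 over europium emission ratio at 671 and 618 nm; 0% = plate median of compound wells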
PRMT1 inh – blocks human protein arginine methyltransferase 1. recombinant PRMT1, activity-based probe fluorescence polarization. Q99873. 370,000 tested, 1.3% active. inhibition, % at 2.79 µM. AID 652257;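 active = inhibition above about 21% made by adding two undisclosed values, limit read from the data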
DAGLB inhibitor – blocks human DAGLB lipase activity; HEK293T DAGLB membrane lysate, EnzChek fluorogenic substrate; inhibition, % at 5.17 µM; 340,000 tested, 0.059% active; in the data active = inhibition above about 34%;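 also: 0% = enzyme with vehicle and 100% = wells lacking enzyme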
rCAG binder – binds r(CAG) RNA repeats | r(CAG) RNA repeat, TO-PRO-1 dye displacement fluorescence | inhibition, % at 3 µM | 370,000 tested, 1.3% active;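 active = inhibition above the plate cutoff, the mean of all test compounds on that plate plus 3 SD, cut at about 35% in these data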;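 also: 0% = DMSO alone and 100% = 100 µM mitoxantrone as full dye displacement; higher means more dye released from RNA so lower well fluorescence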
mABHD4 FP – ABHD4 (mouse) inhibition, primary FP screen | purified mABHD4, FP-Rh probe fluorescence polarization | inhibition, % at 8.92 µM | 370,000 tested, 0.54% active | AID 720543 | Q8VD66;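 active = inhibition exceeding the mean over every tested compound plus 3 SD, cut at about 30% in these data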;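 also: 0% = plate median of compound wells and 100% = S159A mutant with DMSO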
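Assay system: wild-type mouse ABHD4 protein; compound: single nominal dose of 8.92 µM, 0.89% DMSO final; schedule: 45 min + 60 min at 25 °C; measured by: FP readout, ex 525 nm / em 598 nm; evaluation: % inhibition of FP-Rh probe binding versus controls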
rCAG bind conf – r(CAG) RNA repeat binding, confirmation | shares compounds with rCAG binder | TO-PRO-1 dye displacement fluorescence | inhibition, % at 3 µM | 4,300 tested, 70% active;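 active = inhibition above a per-plate cutoff, the mean inhibition of sample wells plus 3 SD, cut at about 35% in these data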;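 also: loss of TO-PRO-1 fluorescence as compound displaces dye from 1x1 AA loop RNA; 0% = DMSO only wells and 100% = 100 µM mitoxantrone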
dCAG dye counter – counter-screen for rCAG RNA binders: DNA CAG dye complex inhibitors | shares compounds with rCAG binder | d(CAG) DNA oligo TO-PRO-1 dye displacement, fluorescence | inhibition, % at 3 µM | 4,300 tested, 94% active;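 active = inhibition above its plate's cutoff, the mean test-well inhibition plus 3 SD, cut at about 4.8% in these data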;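 also: 0% = DNA dye mix with DMSO and 100% = 100 µM mitoxantrone; hits displace the dye from DNA and so lower well fluorescence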
An asterisk follows results filed as active.

Screening COc1cccc(C(=O)/C=C/Nc2ccc(S(=O)(=O)Nc3cc(OC)nc(OC)n3)cc2)c1 returned HTRA1 inhibitor -6, LEDGF integ inh 3, PRMT1 inh -2, DAGLB inhibitor 3, rCAG binder 45*, mABHD4 FP -5, rCAG bind conf 54* and dCAG dye counter 19*.
Screening CCOc1ccc(NS(=O)(=O)c2ccc(C(=O)NNC(=O)c3ccccc3O)cc2)cc1 returned HTRA1 inhibitor 22, LEDGF integ inh -9, PRMT1 inh -1, DAGLB inhibitor 6, rCAG binder 35*, mABHD4 FP -1, rCAG bind conf 14 and dCAG dye counter 4.
Screening NS(=O)(=O)c1ccc(NS(=O)(=O)c2ccc(NC(=O)c3ccc(-c4ccccc4)cc3)cc2)cc1 returned HTRA1 inhibitor -139, LEDGF integ inh 0, PRMT1 inh 0, DAGLB inhibitor 3, rCAG binder 59*, mABHD4 FP -132, rCAG bind conf 72* and dCAG dye counter 39*.
Screening CN(C(=S)Nc1ccccc1)c1ccccc1 returned HTRA1 inhibitor -1, LEDGF integ inh 3, PRMT1 inh -2, DAGLB inhibitor 2, rCAG binder -1 and mABHD4 FP 8.
CNC(=S)N/N=C/c1c(Cl)cccc1Cl was read as HTRA1 inhibitor -1, LEDGF integ inh 2, PRMT1 inh 2, DAGLB inhibitor -1, rCAG binder 2 and mABHD4 FP 4.
For CCC(NC(=O)c1ccc2c(ccn2Cc2cccc(-c3ccccc3C(=O)O)c2)c1)c1ccccc1 (stereo unspecified) the results were LEDGF integ inh -3, PRMT1 inh 12, rCAG binder 49*, mABHD4 FP -51, rCAG bind conf 48* and dCAG dye counter 18*.
`CC1(C)S[C@@H]2[C@H](NC(=O)C(C(=O)O)c3ccccc3)C(=O)N2[C@H]1C(=O)O` (stereo partly specified) gave HTRA1 inhibitor 8 and DAGLB inhibitor 4.
Screening N#Cc1c(-c2ccccc2)nc(SCc2cccc(Cl)c2)[nH]c1=O returned HTRA1 inhibitor -110, LEDGF integ inh 9, PRMT1 inh 4, DAGLB inhibitor 14, rCAG binder 82*, mABHD4 FP -68, rCAG bind conf 76* and dCAG dye counter 43*.
Screening COc1ccc(-c2csc(NC(=O)CSc3nc4ccccc4c(=O)[nH]3)n2)cc1 returned HTRA1 inhibitor -39, LEDGF integ inh -1, PRMT1 inh 3, DAGLB inhibitor 8, rCAG binder 38*, mABHD4 FP -28, rCAG bind conf 57* and dCAG dye counter 22*.
Screening O=C(CNC(=O)c1ccccc1F)NCCc1ccccc1F returned HTRA1 inhibitor 3, LEDGF integ inh -5, PRMT1 inh 3, DAGLB inhibitor -2, rCAG binder 1 and mABHD4 FP 4.
`CCc1ccc(NC(=O)Nc2cc(C(=O)O)ccc2N2CC3CC(C2)c2cccc(=O)n2C3)cc1` (stereo unspecified) gave HTRA1 inhibitor 0, LEDGF integ inh -1, PRMT1 inh 3, DAGLB inhibitor -3, rCAG binder 18 and mABHD4 FP 3.
NC(=O)CC(NC(=O)Cc1cccc2ccccc12)c1ccc(NCCN2CCCCC2)c([N+](=O)[O-])c1 (stereo unspecified) was read as HTRA1 inhibitor -5, LEDGF integ inh -1, PRMT1 inh 0, DAGLB inhibitor 1, rCAG binder -3 and mABHD4 FP 7.
For Cc1csc(NC(=O)Nc2ccc(Cl)cc2)n1 the results were HTRA1 inhibitor -14, LEDGF integ inh 0, PRMT1 inh 1, DAGLB inhibitor -1, rCAG binder 38*, mABHD4 FP -5, rCAG bind conf 7 and dCAG dye counter 9.5*.
